# ChEMBL document CHEMBL1144053, “Six triterpenoid saponins from Mmaesa laxiflora” (J Nat Prod, 1999)
# Activity calls are given as the source filed them. The calls are words filed in the database; no cut-off is given here.
# What was measured:
# A549 = experiment: Cytotoxicity against human A549 cells by MTT assay; assay type: functional, cell-based
# Outline: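 A-549 cells from NCI; standard MTT-based colorimetric cytotoxicity assay.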
# [1] = Inhibition of tubulin polymerization at 10 mg/mL by tubulin assembly assay; design: scale not given: the % may be the effect or the level left
# Outline: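 Test compound added to cold (6 °C) tubulin solution; assembly started by shifting the temperature from 6 to 37 °C. Turbidity followed over time, with polymerization rate taken from the slope of the turbidity increase.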
# [2] = Inhibition of tubulin polymerization at 1 ug/mL by tubulin assembly assay; design: scale not given: the % may be the effect or the level left
# Outline: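 Compound added to cold (6 °C) tubulin solution; assembly started by a temperature shift from 6 to 37 °C. Turbidity followed over time, with polymerization rate taken as the slope of the turbidity increase.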
Compound,Activity (A549),Activity [1] [%],Activity [2] [%]
C/C=C(\C)C(=O)O[C@H]1CC(C)(C)C[C@H]2C3=CC[C@@H]4[C@@]5(C)CC[C@H](O[C@@H]6O[C@H](C(=O)O)[C@@H](O)[C@H](O[C@@H]7O[C@H](CO)[C@H](O)[C@H](O)[C@H]7O[C@@H]7O[C@@H](C)[C@H](O)[C@@H](O)[C@H]7O[C@@H]7O[C@@H](C)[C@H](O)[C@@H](O)[C@H]7O)[C@H]6O[C@@H]6O[C@H](CO)[C@@H](O)[C@H](O)[C@H]6O)C(C)(C)[C@@H]5CC[C@@]4(C)[C@]3(C)C[C@@H](OC(C)=O)[C@@]12CO,inactive,41,–
C/C=C(\C)C(=O)O[C@H]1CC(C)(C)C[C@H]2C3=CC[C@@H]4[C@@]5(C)CC[C@H](O[C@@H]6O[C@H](C(=O)O)[C@@H](O)[C@H](O[C@@H]7O[C@H](CO)[C@H](O)[C@H](O)[C@H]7O[C@@H]7O[C@@H](C)[C@H](O)[C@@H](O)[C@H]7O[C@@H]7O[C@@H](C)[C@H](O)[C@@H](O)[C@H]7O)[C@H]6O[C@@H]6O[C@H](CO)[C@@H](O)[C@H](O)[C@H]6O)C(C)(C)[C@@H]5CC[C@@]4(C)[C@]3(C)C[C@@H](O)[C@@]12CO,inactive,41,–
C/C=C(\C)C(=O)O[C@H]1CC(C)(C)C[C@H]2C3=CC[C@@H]4[C@@]5(C)CC[C@H](O[C@@H]6O[C@H](C(=O)O)[C@@H](O)[C@H](O[C@@H]7O[C@H](CO)[C@H](O)[C@H](O)[C@H]7O[C@@H]7O[C@@H](C)[C@H](O)[C@@H](O)[C@H]7O[C@@H]7O[C@@H](C)[C@H](O)[C@@H](O)[C@H]7O)[C@H]6O[C@@H]6O[C@H](CO)[C@H](O)[C@H](O)[C@H]6O)C(C)(C)[C@@H]5CC[C@@]4(C)[C@]3(C)C[C@@H](OC(C)=O)[C@@]12CO,inactive,41,–
C/C=C(\C)C(=O)O[C@H]1CC(C)(C)C[C@H]2C3=CC[C@@H]4[C@@]5(C)CC[C@H](O[C@@H]6O[C@H](C(=O)O)[C@@H](O)[C@H](O[C@@H]7O[C@H](CO)[C@H](O)[C@H](O)[C@H]7O[C@@H]7O[C@@H](C)[C@H](O)[C@@H](O)[C@H]7O[C@@H]7O[C@@H](C)[C@H](O)[C@@H](O)[C@H]7O)[C@H]6O[C@@H]6O[C@H](CO)[C@H](O)[C@H](O)[C@H]6O)C(C)(C)[C@@H]5CC[C@@]4(C)[C@]3(C)C[C@@H](O)[C@@]12CO,inactive,41,–
COc1cc2c(c(OC)c1OC)-c1ccc(OC)c(=O)cc1[C@@H](NC(C)=O)CC2,–,–,50
CCC/C=C\C(=O)O[C@H]1CC(C)(C)C[C@H]2C3=CC[C@@H]4[C@@]5(C)CC[C@H](O[C@@H]6O[C@H](C(=O)O)[C@@H](O)[C@H](O[C@@H]7O[C@H](CO)[C@H](O)[C@H](O)[C@H]7O[C@@H]7O[C@@H](C)[C@H](O)[C@@H](O)[C@H]7O[C@@H]7O[C@@H](C)[C@H](O)[C@@H](O)[C@H]7O)[C@H]6O[C@@H]6O[C@H](CO)[C@H](O)[C@H](O)[C@H]6O)C(C)(C)[C@@H]5CC[C@@]4(C)[C@]3(C)C[C@@H](O)[C@@]12CO,inactive,41,–
CCC/C=C\C(=O)O[C@H]1CC(C)(C)C[C@H]2C3=CC[C@@H]4[C@@]5(C)CC[C@H](O[C@@H]6O[C@H](C(=O)O)[C@@H](O)[C@H](O[C@@H]7O[C@H](CO)[C@H](O)[C@H](O)[C@H]7O[C@@H]7O[C@@H](C)[C@H](O)[C@@H](O)[C@H]7O[C@@H]7O[C@@H](C)[C@H](O)[C@@H](O)[C@H]7O)[C@H]6O[C@@H]6O[C@H](CO)[C@@H](O)[C@H](O)[C@H]6O)C(C)(C)[C@@H]5CC[C@@]4(C)[C@]3(C)C[C@@H](O)[C@@]12CO,inactive,41,–
